Test results from PubChem BioAssay AID492951 (Molecular Libraries Program, Specialized Chemistry Center, …, 2010).
Calls of active or inactive are those of the source.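 The calls were made as follows: active = inhibition above 10%; inactive = the rest.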

Biological target: Hexokinase-4 (Homo sapiens) (UniProt P35557)
Assay: hGlck enzyme activity off-target inhibitors – biochemical, recombinant hGlck, counter-screen for TbHK1 inhibitor project (AID 492951)
Conditions: G6PDH-coupled NADH absorbance 340 nm, at 10 µM
Summary of the method: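 Test system: recombinant human glucokinase, G6PDH-coupled; Medium: pH 7.9 TEA buffer, MgCl2, NAD+; Also added: 20 mM glucose as reaction starter, plus 1 mM ATP; Compound dosing: single final test compound dose of 10 µM; Schedule: 10 min preincubation at room temperature; Measured by: NADH formation by absorbance at 340 nm; Repeats: triplicate.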

Hexokinase-4 (Homo sapiens), sequence (P35557 whole entry, looked up): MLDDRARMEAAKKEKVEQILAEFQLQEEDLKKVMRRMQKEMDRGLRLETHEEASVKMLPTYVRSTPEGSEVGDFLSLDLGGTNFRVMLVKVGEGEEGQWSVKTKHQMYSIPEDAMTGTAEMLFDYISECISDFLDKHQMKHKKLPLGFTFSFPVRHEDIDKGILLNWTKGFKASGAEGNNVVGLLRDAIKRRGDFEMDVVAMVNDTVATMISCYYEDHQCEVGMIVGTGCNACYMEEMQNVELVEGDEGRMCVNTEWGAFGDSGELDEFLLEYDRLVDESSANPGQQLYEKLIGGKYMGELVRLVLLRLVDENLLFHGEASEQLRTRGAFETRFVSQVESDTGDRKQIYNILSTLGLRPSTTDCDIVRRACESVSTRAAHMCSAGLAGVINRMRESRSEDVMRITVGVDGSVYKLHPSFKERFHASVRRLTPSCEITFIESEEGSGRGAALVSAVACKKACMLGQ

Row | Compound | outcome
1 | O=C1CCN(C(=O)Nc2cc(Cl)ccc2C(=O)O)CC1 | inactive
2 | O=c1ccsn1-c1ccccc1 | inactive
